Data set [1] is described as follows: Toxicity in NOD/SCID mouse xenografted with human Daudi cells assessed as organ damage at 10 mg/kg, iv treated on day 1,3 and 5 per week and measured for every 2 days by H and E staining based assay. Type of data set: organism-based. The conditions noted are these: in vivo, 48 h. The method, boiled down:
(§1)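 Female NOD/SCID mice (5–6 weeks) bearing s.c. Daudi xenografts, six per group. Dosing was 10 mg/kg i.v. or 20 mg/kg p.o. in 8% HP-β-CD on days 1, 3 and 5 weekly. Behaviour was observed, and organ tissues were collected at sacrifice for H&E staining.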

Data set [2] concerns JeKo-1. The data set can be described thus: Cell cycle arrest in human JeKo1 cells assessed as accumulation at G1 phase at 10 nM after 24 hrs by propidium iodide staining based flow cytometric analysis (reference value: 63.16 %). Type of data set: functional. For orientation: A flow cytometer gives signals particle by particle.
Data set [3] concerns JeKo-1. The data set can be described thus: Cell cycle arrest in human JeKo1 cells assessed as accumulation at G2/M phase at 10 nM after 24 hrs by propidium iodide staining based flow cytometric analysis (reference value: 10.71 %). Type of data set: functional.
In data set [4] the target is Histone deacetylase 3/Nuclear receptor corepressor 2 (HDAC3/NCoR2) (Homo sapiens, UniProt O15379). Nature of the data set: Inhibition of human recombinant full length C-terminal His-tagged HDAC3 (1 to 428 residues)/N-terminal GST-tagged NCOR2 (395 to 489 residues) expressed in Sf9 cells using Ac-peptide-AMC as substrate after 1 hr by fluorescence assay.
Sequence of Histone deacetylase 3/Nuclear receptor corepressor 2 (HDAC3/NCoR2) (O15379 whole entry, the tested form may be a part): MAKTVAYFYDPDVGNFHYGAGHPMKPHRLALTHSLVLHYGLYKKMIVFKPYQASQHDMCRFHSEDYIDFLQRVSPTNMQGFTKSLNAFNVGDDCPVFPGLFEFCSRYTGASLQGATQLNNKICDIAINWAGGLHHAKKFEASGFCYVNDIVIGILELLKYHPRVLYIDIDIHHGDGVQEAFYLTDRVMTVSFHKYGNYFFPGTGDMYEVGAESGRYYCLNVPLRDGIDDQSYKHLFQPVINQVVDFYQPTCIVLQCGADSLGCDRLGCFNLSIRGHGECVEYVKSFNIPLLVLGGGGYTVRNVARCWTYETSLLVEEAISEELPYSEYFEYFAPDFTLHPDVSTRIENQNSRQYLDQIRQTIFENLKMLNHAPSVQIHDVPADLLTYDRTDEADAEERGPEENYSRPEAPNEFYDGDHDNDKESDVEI
Sequence of Histone deacetylase 3/Nuclear receptor corepressor 2 (HDAC3/NCoR2) (Q9Y618 whole entry, further chain, the tested form may be a part): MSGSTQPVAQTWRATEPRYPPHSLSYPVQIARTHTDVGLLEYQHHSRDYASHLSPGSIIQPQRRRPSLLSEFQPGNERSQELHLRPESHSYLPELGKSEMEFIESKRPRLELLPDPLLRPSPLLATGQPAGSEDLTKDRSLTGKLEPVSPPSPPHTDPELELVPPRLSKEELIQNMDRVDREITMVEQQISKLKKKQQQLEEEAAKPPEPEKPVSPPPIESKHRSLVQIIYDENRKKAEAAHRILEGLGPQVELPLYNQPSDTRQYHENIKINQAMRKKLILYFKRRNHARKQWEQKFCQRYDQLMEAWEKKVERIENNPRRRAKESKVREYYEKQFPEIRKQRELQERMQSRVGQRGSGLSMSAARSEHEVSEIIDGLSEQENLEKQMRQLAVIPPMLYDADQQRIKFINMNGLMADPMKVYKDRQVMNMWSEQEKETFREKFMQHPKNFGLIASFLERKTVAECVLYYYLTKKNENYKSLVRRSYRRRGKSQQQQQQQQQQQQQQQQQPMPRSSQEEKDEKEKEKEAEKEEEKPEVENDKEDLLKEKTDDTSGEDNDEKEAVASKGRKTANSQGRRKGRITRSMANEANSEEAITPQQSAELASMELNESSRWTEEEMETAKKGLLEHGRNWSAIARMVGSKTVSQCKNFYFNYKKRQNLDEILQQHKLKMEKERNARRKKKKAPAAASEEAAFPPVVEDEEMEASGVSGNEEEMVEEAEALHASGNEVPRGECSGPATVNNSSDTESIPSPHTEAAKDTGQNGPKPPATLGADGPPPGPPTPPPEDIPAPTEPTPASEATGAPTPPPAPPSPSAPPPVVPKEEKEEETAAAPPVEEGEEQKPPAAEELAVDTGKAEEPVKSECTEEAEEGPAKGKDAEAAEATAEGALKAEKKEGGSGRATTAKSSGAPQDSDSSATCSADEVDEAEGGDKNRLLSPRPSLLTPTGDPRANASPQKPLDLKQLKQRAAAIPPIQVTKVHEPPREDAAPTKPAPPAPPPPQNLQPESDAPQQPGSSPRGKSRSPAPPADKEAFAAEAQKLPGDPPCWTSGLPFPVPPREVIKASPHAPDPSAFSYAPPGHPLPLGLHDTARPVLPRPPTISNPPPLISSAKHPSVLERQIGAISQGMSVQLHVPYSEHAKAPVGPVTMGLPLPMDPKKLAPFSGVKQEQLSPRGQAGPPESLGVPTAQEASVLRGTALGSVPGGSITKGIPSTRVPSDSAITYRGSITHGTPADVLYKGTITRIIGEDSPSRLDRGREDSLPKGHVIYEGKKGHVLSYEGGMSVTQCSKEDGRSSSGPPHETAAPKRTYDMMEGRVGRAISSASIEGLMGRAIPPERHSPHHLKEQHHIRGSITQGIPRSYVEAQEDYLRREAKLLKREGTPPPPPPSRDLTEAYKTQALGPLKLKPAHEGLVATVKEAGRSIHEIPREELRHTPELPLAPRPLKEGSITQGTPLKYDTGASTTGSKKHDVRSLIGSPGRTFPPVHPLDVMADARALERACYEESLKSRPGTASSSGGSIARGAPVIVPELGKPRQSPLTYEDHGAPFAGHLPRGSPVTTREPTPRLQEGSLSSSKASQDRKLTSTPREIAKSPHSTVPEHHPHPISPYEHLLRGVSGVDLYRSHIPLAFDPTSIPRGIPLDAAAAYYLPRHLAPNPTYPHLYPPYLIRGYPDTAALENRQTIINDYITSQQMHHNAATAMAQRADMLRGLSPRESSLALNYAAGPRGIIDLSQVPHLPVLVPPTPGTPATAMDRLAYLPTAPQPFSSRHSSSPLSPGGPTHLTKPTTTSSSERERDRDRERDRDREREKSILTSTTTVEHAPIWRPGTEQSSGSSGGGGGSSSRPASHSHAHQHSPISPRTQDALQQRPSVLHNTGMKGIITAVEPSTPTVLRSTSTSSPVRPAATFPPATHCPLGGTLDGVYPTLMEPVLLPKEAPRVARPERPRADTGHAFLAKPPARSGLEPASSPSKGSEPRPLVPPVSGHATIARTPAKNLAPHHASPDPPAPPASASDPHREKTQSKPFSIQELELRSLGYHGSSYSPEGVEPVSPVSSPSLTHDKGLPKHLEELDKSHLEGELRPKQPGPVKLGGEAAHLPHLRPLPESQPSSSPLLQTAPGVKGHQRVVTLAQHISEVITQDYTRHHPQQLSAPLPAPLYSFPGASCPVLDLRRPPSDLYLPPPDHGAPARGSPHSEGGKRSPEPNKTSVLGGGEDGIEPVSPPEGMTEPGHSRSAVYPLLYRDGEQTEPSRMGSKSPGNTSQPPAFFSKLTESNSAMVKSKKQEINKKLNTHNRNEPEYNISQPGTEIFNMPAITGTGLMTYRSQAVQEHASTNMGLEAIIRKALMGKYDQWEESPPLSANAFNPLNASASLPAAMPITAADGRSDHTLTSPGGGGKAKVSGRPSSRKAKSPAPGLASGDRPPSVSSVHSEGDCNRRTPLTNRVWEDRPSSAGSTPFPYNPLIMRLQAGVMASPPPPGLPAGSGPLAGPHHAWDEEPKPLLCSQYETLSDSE
The target in another data set is Histone deacetylase 11 (Homo sapiens, UniProt Q96DB2). Nature of the data set: Inhibition of recombinant full length human HDAC11 expressed in baculovirus infected Sf9 cells using Ac-peptide-AMC as substrate after 1 hr by fluorescence assay.
Sequence of Histone deacetylase 11 (Q96DB2 whole entry): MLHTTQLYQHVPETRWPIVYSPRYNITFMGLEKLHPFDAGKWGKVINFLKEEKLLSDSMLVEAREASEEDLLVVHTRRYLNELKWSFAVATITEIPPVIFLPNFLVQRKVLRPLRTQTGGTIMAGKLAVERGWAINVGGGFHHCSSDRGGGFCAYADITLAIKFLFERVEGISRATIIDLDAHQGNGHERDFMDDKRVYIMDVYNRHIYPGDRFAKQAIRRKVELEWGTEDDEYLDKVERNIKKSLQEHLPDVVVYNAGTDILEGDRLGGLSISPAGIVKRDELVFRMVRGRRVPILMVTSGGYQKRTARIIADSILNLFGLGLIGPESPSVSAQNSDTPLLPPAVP
For data set [5], the system named is JeKo-1. Nature of the data set: Induction of apoptosis in human JeKo1 cells assessed as late apoptotic cells at 1000 nM after 48 hrs by annexin V-FITC/propidium iodide staining-based flow cytometric method (reference value: 3.07 %). The class given is functional. The gist of the method: (§2)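 Jeko-1 cells were grown in RPMI-1640 with 10% FBS at 37 °C under 5% CO2. They were exposed to 0, 10, 100 or 1000 nM for 48 h, then apoptosis induction was analysed.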

Data set [6] can be described thus: Toxicity in NOD/SCID mouse xenografted with human Daudi cells assessed as abnormal behavior at 10 mg/kg, iv treated on day 1,3 and 5 per week and measured for every 2 days. The class given is organism-based. The note with it: in vivo, 48 h. The gist of the method: as §1
(Xenograft models place foreign cells or tissue in a host animal.)

Data set [7] in a line: Volume of distribution at steady state in Sprague-Dawley rat at 5 mg/kg, po measured upto 24 hrs by LC-MS/MS analysis. The class given is ADME, organism-based. The conditions noted are these: in vivo. The gist of the method:
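SD rats (200-250 g), six per time point, given 5 mg/kg orally; blood drawn by cardiac puncture at 0, 5, 15, 30, 45 min and 1, 2, 4, 6, 8, 10, 12, 24 h, held on ice. Plasma separated by centrifugation (4000 g, 15 min, 4 °C), stored at -80 °C, assayed by LC-MS/MS in multiple-reaction monitoring mode; parameters from noncompartmental analysis.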

Data set [8] concerns JeKo-1. The data set can be described thus: Cell cycle arrest in human JeKo1 cells assessed as accumulation at G1 phase at 1000 nM after 24 hrs by propidium iodide staining based flow cytometric analysis (reference value: 63.16 %). Type of data set: functional.
Data set [9] relates to JeKo-1. Nature of the data set: Cell cycle arrest in human JeKo1 cells assessed as accumulation at S phase at 1000 nM after 24 hrs by propidium iodide staining based flow cytometric analysis (reference value: 26.13 %). Type of data set: functional.
The subject of data set [10] is JeKo-1. Nature of the data set: Cell cycle arrest in human JeKo1 cells assessed as accumulation at G1 phase at 100 nM after 24 hrs by propidium iodide staining based flow cytometric analysis (reference value: 63.16 %). The class given is functional.
Data set [11] in a line: Antiproliferative activity against human ARD cells after 72 hrs by MTT assay. Type of data set: functional, cell-based. (Formazan colour is commonly taken as a measure of viable cells.)
Data set [12] deals with JeKo-1. Nature of the data set: Cell cycle arrest in human JeKo1 cells assessed as accumulation at S phase at 100 nM after 24 hrs by propidium iodide staining based flow cytometric analysis (reference value: 26.13 %). Type of data set: functional.
Data set [13] is described as follows: Toxicity in NOD/SCID mouse xenografted with human Daudi cells at 20 mg/kg, po treated on day 1,3 and 5 per week and measured for every 2 days. The note with it: in vivo, 48 h. Type of data set: organism-based. The method, boiled down:
as §1

Data set [14] in a line: Clearance in Sprague-Dawley rat at 5 mg/kg, po measured upto 24 hrs by LC-MS/MS analysis. Type of data set: ADME, organism-based. The conditions noted are these: in vivo. The method, boiled down:
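SD rats (200-250 g), six per time point, given 5 mg/kg as a tail-vein bolus or orally. Blood was taken by cardiac puncture before dosing and at 5, 15, 30, 45 min and 1, 2, 4, 6, 8, 10, 12 and 24 h. Plasma was spun at 4000 g for 15 min at 4 °C and stored at -80 °C. Analysis was LC-MS/MS with multiple-reaction monitoring, followed by noncompartmental analysis.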

Data set [15] has as its system JeKo-1. The data set can be described thus: Induction of apoptosis in human JeKo1 cells assessed as early apoptotic cells at 10 nM after 48 hrs by annexin V-FITC/propidium iodide staining-based flow cytometric method (reference value: 3.34 %). The class given is functional. The method, boiled down: as §2
In data set [16] the test system is JeKo-1. The data set can be described thus: Induction of apoptosis in human JeKo1 cells assessed as early apoptotic cells at 1000 nM after 48 hrs by annexin V-FITC/propidium iodide staining-based flow cytometric method (reference value: 3.34 %). The class given is functional. The gist of the method: as §2
For data set [17], the system named is JeKo-1. The data set can be described thus: Induction of apoptosis in human JeKo1 cells assessed as necrotic cells at 10 nM after 48 hrs by annexin V-FITC/propidium iodide staining-based flow cytometric method (reference value: 2.03 %). The class given is functional. The gist of the method: as §2
A further data set relates to MCF7. The data set can be described thus: Antiproliferative activity against human MCF7 cells after 72 hrs by MTT assay. The note with it: MCF7, 72 h. Type of data set: functional, cell-based.

Bounds are passed on as bounds.

In general, IC50 refers to the point on the concentration scale where inhibition reaches its midpoint. Broadly, the CL/F is the apparent clearance, not corrected for the fraction that reaches the circulation.

In the case of `Cc1ccc(CN2CCC(c3noc(CN(C)c4ncc(C(=O)NO)cn4)n3)CC2)cc1`, the Activity result is “Non-Toxic” in data set [1]; 66.88% in the data set with JeKo-1 [2]; 9.1% in the data set on JeKo-1 [3]; 30.4% in the data set on JeKo-1 [5]; “Non-Toxic” in data set [6]; 82.86% in the data set on JeKo-1 [8]. In addition, the Activity with JeKo-1 [9] is 12.82%; in the data set with JeKo-1 [10] it was 80.74%; in the data set on JeKo-1 [12] it was 8.5%; in data set [13], “Non-Toxic”; in the data set on JeKo-1 [15], 5.57%; in the data set with JeKo-1 [16], 42.7%. In addition, in the data set on JeKo-1 [17], the Activity is listed as 0.39%. Moreover, the half-maximal inhibitory concentration (IC50) was 3 nM in [4], above 10000 nM on Histone deacetylase 11, 44.9 nM in data set [11] and 14.4 nM in the data set on MCF7. The compound further showed a Vdss in [7] of 29.13 L/kg. For the same compound, the CL/F in [14] is 372 mL/min/kg.

Values taken from ChEMBL document CHEMBL4364248, “Discovery of 1,2,4-oxadiazole-Containing hydroxamic acid derivatives as histone deacetylase inhibitors potential application in cancer therapy” (Eur J Med Chem, 2019).
